Laboratory results taken from ChEMBL document CHEMBL5104177, “Discovery and Crystallographic Studies of Trisubstituted Piperazine Derivatives as Non-Covalent SARS-CoV-2 Main Protease Inhibitors with High Target Specificity and Low Toxicity” (J Med Chem, 2022).
Values after ≈ are worked out from the molar mass of the structure shown.

Legend:
[1] = molecular target: Replicase polyprotein 1ab (Severe acute respiratory syndrome coronavirus 2, UniProt P0DTD1); test: Inhibition of SARS-CoV-2 main protease using MCA-AVLQSGFR-Lys(Dnp)-Lys-NH2 as fluorescent substrate preincubated for 10 mins followed by substrate addition and measured every 10 sec for 10 mins by FRET assay
[2] = Inhibition of SARS-CoV-1 main protease; set-up: species or system Severe acute respiratory syndrome-related coronavirus
In short: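 SARS-CoV-1 Mpro inhibition tested in addition to SARS-CoV-2 Mpro. Values are mean ± SD of three independent experiments.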

[3] = Cytotoxicity against African green monkey Vero E6 cells assessed as reduction in cell viability incubated for 26 hrs by celltiter 96 aqueous non-radioactive cell proliferation assay; format: toxicity, cell-based, Vero C1008; settings: chlorocebus sabaeus
In short: (§1)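 Cytotoxicity measured in Vero E6 cells run in parallel with the antiviral assay, n = 3 biological replicates, SD reported.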

SARS-CoV-2 [4] = test: Antiviral activity against SARS-CoV-2 infected in Vero E6 cells assessed as inhibition of viral replication incubated for 25 to 26 hrs by EliSpot reader based analysis; format: functional, organism-based; settings: Severe acute respiratory syndrome coronavirus 2, Vero C1008
In short: (§2)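 Antiviral assay in SARS-CoV-2-infected Vero E6 cells, with remdesivir and GC-376 as positive controls, n = 3 biological replicates, SD reported. The potency index is EC50(remdesivir)/EC50(test compound), both measured in this assay.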

Cathepsin B = Cathepsin B (Homo sapiens, UniProt P07858); test: Inhibition of human Cathepsin B using Z-Leu-Arg-AMC as fluorogenic substrate incubated for 60 mins by FRET assay
Procathepsin L = Procathepsin L (Homo sapiens, UniProt P07711); test: Inhibition of human Cathepsin L using Z-Leu-Arg-AMC as fluorogenic substrate incubated for 60 mins by FRET assay
Procathepsin L, sequence (P07711 whole entry): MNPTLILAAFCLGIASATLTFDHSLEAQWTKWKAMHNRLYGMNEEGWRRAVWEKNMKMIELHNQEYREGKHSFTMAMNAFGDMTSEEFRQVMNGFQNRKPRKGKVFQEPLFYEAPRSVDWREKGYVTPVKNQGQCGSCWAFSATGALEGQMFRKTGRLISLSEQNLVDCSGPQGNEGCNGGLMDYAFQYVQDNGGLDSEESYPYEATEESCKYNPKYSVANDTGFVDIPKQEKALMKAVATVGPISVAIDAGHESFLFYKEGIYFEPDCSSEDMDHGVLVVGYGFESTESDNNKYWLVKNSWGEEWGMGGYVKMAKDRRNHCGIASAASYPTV

Cathepsin K = molecular target: T1, Cathepsin K (Homo sapiens, UniProt P43235); test: Inhibition of human Cathepsin K using Ac-LR-AMC as fluorogenic substrate incubated for 60 mins by FRET assay
T1 sequence (P43235 whole entry): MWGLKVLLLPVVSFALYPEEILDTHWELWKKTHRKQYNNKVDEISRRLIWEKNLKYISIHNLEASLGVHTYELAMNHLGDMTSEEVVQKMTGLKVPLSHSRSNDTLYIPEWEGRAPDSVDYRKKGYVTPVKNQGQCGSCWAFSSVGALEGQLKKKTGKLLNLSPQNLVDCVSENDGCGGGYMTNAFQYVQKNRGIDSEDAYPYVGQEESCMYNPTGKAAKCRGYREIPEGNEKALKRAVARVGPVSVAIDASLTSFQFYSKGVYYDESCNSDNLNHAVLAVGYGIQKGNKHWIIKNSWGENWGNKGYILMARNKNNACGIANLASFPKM

SARS-CoV-2 [5] = test: Potency index, ratio of remdesivir EC50 to test compound EC50 for Antiviral activity against SARS-CoV-2 infected in Vero E6 cells assessed as inhibition of viral replication incubated for 25 to 26 hrs by EliSpot reader based analysis; format: functional, Severe acute respiratory syndrome coronavirus 2; in short: as §2
Cathepsin F = molecular target: T2, Cathepsin F (Homo sapiens, UniProt Q9UBX1); test: Inhibition of human Cathepsin F using Z-Phe-Arg-AMC as fluorogenic substrate incubated for 60 mins by FRET assay
T2 sequence (Q9UBX1 whole entry): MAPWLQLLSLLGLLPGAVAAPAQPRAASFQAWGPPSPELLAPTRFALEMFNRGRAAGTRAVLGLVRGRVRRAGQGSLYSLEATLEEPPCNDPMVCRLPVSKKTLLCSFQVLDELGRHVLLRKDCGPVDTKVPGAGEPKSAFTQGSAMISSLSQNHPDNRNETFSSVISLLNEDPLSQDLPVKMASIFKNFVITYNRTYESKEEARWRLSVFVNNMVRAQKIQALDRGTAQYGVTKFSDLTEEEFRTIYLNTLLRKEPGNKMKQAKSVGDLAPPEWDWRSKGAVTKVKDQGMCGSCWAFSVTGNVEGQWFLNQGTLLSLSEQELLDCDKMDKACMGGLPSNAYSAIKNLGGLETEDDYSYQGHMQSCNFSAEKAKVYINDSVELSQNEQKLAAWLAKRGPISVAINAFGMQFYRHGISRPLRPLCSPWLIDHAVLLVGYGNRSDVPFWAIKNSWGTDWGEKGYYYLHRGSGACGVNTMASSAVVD

Caspase-3 = molecular target: T3, Caspase-3 (Homo sapiens, UniProt P42574); test: Inhibition of human caspase-3 using Ac-Asp-Glu-Val-Asp-pNA as substrate incubated for 60 mins by FRET assay
T3 sequence (P42574 whole entry): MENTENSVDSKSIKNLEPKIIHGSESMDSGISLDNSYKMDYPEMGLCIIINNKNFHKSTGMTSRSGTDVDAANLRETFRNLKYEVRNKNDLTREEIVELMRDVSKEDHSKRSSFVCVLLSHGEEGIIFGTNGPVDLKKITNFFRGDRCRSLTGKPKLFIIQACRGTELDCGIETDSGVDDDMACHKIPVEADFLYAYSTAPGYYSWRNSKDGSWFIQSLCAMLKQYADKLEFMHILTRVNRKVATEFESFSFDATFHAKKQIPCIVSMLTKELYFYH

[6] = AUC (0 to t) in Sprague-Dawley rat at 10 mg/kg, po measured upto 24 hrs by LC-MS/MS analysis; format: ADME, organism-based; set-up: dose 10 mg/kg, time < 24 hrs, route po; settings: in vivo
In short: (§3)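 Single-dose pharmacokinetics in Sprague–Dawley rats: 2 mg/kg given i.v. or 10 mg/kg given orally, in separate arms. Plasma parameters were derived for each route. Oral bioavailability (F) was obtained from the two arms. Values are mean ± SD, n = 3.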

[7] = Cmax in Sprague-Dawley rat at 10 mg/kg, po measured upto 24 hrs by LC-MS/MS analysis; format: ADME, organism-based; set-up: time < 24 hrs, dose 10 mg/kg, route po; settings: in vivo; in short: as §3
[8] = Half life in Sprague-Dawley rat at 10 mg/kg, po measured upto 24 hrs by LC-MS/MS analysis; format: ADME, organism-based; settings: in vivo; in short: as §3
[9] = MRT (0 to infinity) in Sprague-Dawley rat at 2 mg/kg, iv measured upto 24 hrs by LC-MS/MS analysis; format: ADME, organism-based; settings: in vivo; in short: as §3
[10] = AUC (0 to t) in Sprague-Dawley rat at 2 mg/kg, iv measured upto 24 hrs by LC-MS/MS analysis; format: ADME, organism-based; set-up: dose 2 mg/kg, time < 24 hrs, route iv; settings: in vivo
[11] = Cmax in Sprague-Dawley rat at 2 mg/kg, iv measured upto 24 hrs by LC-MS/MS analysis; format: ADME, organism-based; set-up: dose 2 mg/kg, time < 24 hrs, route iv; settings: in vivo; in short: as §3
[12] = Tmax in Sprague-Dawley rat at 10 mg/kg, po measured upto 24 hrs by LC-MS/MS analysis; format: ADME, organism-based; settings: in vivo; in short: as §3
[13] = Oral bioavailability in Sprague-Dawley rat at 10 mg/kg measured upto 24 hrs by LC-MS/MS analysis; format: ADME, organism-based; settings: in vivo; in short: as §3
[14] = AUC (0 to infinity) in Sprague-Dawley rat at 2 mg/kg, iv measured upto 24 hrs by LC-MS/MS analysis; format: ADME, organism-based; set-up: dose 2 mg/kg, time < 24 hrs, route iv; settings: in vivo
[15] = Microsomal stability in human liver microsomes assessed as intrinsic clearance at 1 uM preincubated for 10 mins followed by NADPH addition and measured upto 60 mins by LC-MS/MS analysis; format: ADME, Microsome; settings: time < 70 min, read-out: CLH
[16] = Half life in Sprague-Dawley rat at 2 mg/kg, iv measured upto 24 hrs by LC-MS/MS analysis; format: ADME, organism-based; settings: in vivo; in short: as §3
[17] = Tmax in Sprague-Dawley rat at 2 mg/kg, iv measured upto 24 hrs by LC-MS/MS analysis; format: ADME, organism-based; settings: in vivo; in short: as §3
[18] = Kinetic solubility of the compound at pH 7.3; format: physicochemical; settings: buffer, read-out: Kinetic_solubility
In short: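 Kinetic solubility measured in phosphate buffer at pH 7.3.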

[19] = MRT (0 to infinity) in Sprague-Dawley rat at 10 mg/kg, po measured upto 24 hrs by LC-MS/MS analysis; format: ADME, organism-based; settings: in vivo; in short: as §3
[20] = Clearance in Sprague-Dawley rat at 2 mg/kg, iv measured upto 24 hrs by LC-MS/MS analysis; format: ADME, organism-based; settings: in vivo; in short: as §3
[21] = C0 in Sprague-Dawley rat at 2 mg/kg, iv measured upto 24 hrs by LC-MS/MS analysis; format: ADME, organism-based; settings: in vivo; in short: as §3
[22] = AUC (0 to infinity) in Sprague-Dawley rat at 10 mg/kg, po measured upto 24 hrs by LC-MS/MS analysis; format: ADME, organism-based; set-up: dose 10 mg/kg, time < 24 hrs, route po; settings: in vivo; in short: as §3
[23] = Cytotoxicity against African green monkey Vero E6 cells assessed as reduction in cell viability; format: toxicity, cell-based; settings: chlorocebus sabaeus; in short: as §1

O=C(NCc1ccco1)C1CN(C(=O)c2cc(=O)[nH]c(=O)[nH]2)CCN1c1ccc(Cl)c(Cl)c1 (racemic)
IC50 [1]: 0.79 nM

O=C(NCc1cccs1)C1CN(C(=O)c2cc(=O)[nH]c(=O)[nH]2)CCN1c1ccc(Cl)c(Cl)c1 (racemic)
IC50 [1]: 0.61 nM

O=C(NCc1cccs1)[C@@H]1CN(C(=O)c2cc(=O)[nH]c(=O)[nH]2)CCN1Cc1ccc(Cl)cc1Cl
IC50 [2]: 1290 nM | CC50 at 26 h [3]: > 100000 nM | IC50 [1]: 0.44 nM | IC50 (SARS-CoV-2 [4]): > 50000 nM

O=C(NCc1cccs1)[C@@H]1CN(C(=O)c2cc(=O)[nH]c(=O)[nH]2)CCN1c1ccc(Cl)c(Cl)c1 (racemic)
IC50 [2]: 1090 nM | CC50 at 26 h [3]: > 100000 nM | IC50 [1]: 0.4 nM | IC50 (SARS-CoV-2 [4]): > 50000 nM

O=C(NCc1cccs1)[C@@H]1CN(C(=O)c2cncc3ccccc23)CCN1c1ccc(Cl)c(Cl)c1
IC50 (Cathepsin B): 50000 nM | IC50 (Procathepsin L): 50000 nM | CC50 at 26 h [3]: > 100000 nM | IC50 (Cathepsin K): 50000 nM | Ratio (SARS-CoV-2 [5]): 2.8 | IC50 (Cathepsin F): 50000 nM | IC50 [1]: 0.44 nM | IC50 (SARS-CoV-2 [4]): 1000 nM | IC50 (Caspase-3): 50000 nM

O=C(NCc1ccco1)[C@@H]1CN(C(=O)c2cc(=O)[nH]c(=O)[nH]2)CCN1c1ccc(Cl)c(Cl)c1
IC50 [2]: 1000 nM | CC50 at 26 h [3]: > 100000 nM | IC50 [1]: 0.35 nM | IC50 (SARS-CoV-2 [4]): > 50000 nM

O=C(NCc1ccco1)C1CN(C(=O)c2cc(=O)[nH]c(=O)[nH]2)CCN1Cc1ccc(Cl)cc1Cl (stereo unspecified)
IC50 [1]: 0.59 nM

O=C(NCc1ccco1)[C@H]1CN(C(=O)c2cc(=O)[nH]c(=O)[nH]2)CCN1c1ccc(Cl)c(Cl)c1
IC50 [1]: 2.98 nM

O=C(NCc1ccco1)[C@@H]1CN(C(=O)c2cc(=O)[nH]c(=O)[nH]2)CCN1Cc1ccc(Cl)cc1Cl
IC50 [2]: 1650 nM | IC50 [1]: 0.48 nM

Cn1cnc(Cn2c(=O)[nH]/c(=N\c3cc4cn(C)nc4cc3Cl)n(Cc3cc(F)c(F)cc3F)c2=O)n1
CC50 at 26 h [3]: > 100000 nM | IC50 (SARS-CoV-2 [4]): 370 nM

CC(C)C[C@H](NC(=O)OCc1ccccc1)C(=O)N[C@@H](C[C@@H]1CCNC1=O)C(O)S(=O)(=O)O (stereo partly specified)
IC50 (Cathepsin F): 74 nM | IC50 (SARS-CoV-2 [4]): 200 nM

O=C(c1cc(=O)[nH]c(=O)[nH]1)N1CCN(c2ccc(Cl)c(Cl)c2)CC1
CC50 at 26 h [3]: > 100000 nM | IC50 (SARS-CoV-2 [4]): > 50000 nM

O=C(NCc1cccs1)[C@@H]1CN(C(=O)c2cccnc2)CCN1c1ccc(Cl)c(Cl)c1
IC50 (Cathepsin B): 50000 nM | AUC(0-t) at 24 h [6]: 235 ng·h/mL | Cmax [7]: 74.6 ng/mL | half-life [8]: 104 min | MRT inf [9]: 24 min | AUC(0-t) at 24 h [10]: 627 ng·h/mL | Cmax [11]: 1310 ng/mL | IC50 [2]: 4610 nM | Tmax [12]: 30 min | IC50 (Procathepsin L): 50000 nM | F [13]: 72% | CC50 at 26 h [3]: > 100000 nM | AUC [14]: 637 ng·h/mL | CLint scaled at 1 µM [15]: 994 mL/min/kg | half-life [16]: 21.6 min | Tmax [17]: 4.8 min | IC50 (Cathepsin K): 50000 nM | solubility kinetic [18]: 4.1 µg/mL (≈ 8.62 µM) | MRT inf [19]: 147 min | clearance [20]: 52.3 mL/min/kg | IC50 (Cathepsin F): 50000 nM | C0 at 24 h [21]: 1760 ng/mL | AUC [22]: 230 ng·h/mL | IC50 [1]: 0.4 nM | IC50 (SARS-CoV-2 [4]): 1100 nM | IC50 (Caspase-3): 50000 nM

O=c1[nH]cc(-c2cc(-c3cc(Cl)cc(OCc4ccccc4Cl)c3)c(=O)n(-c3cccnc3)c2)c(=O)[nH]1
CC50 [23]: 1700 nM

CCC(CC)COC(=O)[C@H](C)N[P@](=O)(OC[C@H]1O[C@@](C#N)(c2ccc3c(N)ncnn23)[C@H](O)[C@@H]1O)Oc1ccccc1
IC50 (SARS-CoV-2 [4]): 2800 nM
